Laboratory results as given in ChEMBL document CHEMBL1124576 (J Med Chem, 1989).

Tests used:
[1] = molecular target: T1, Adrenergic receptor alpha-1 (Rattus norvegicus, UniProt P15823+P23944+P43140); test: Binding affinity against alpha-1 adrenergic receptor in rat cerebral cortical membrane, determined using [3H]prazosin as the radioligand
T1 sequence (P15823 whole entry): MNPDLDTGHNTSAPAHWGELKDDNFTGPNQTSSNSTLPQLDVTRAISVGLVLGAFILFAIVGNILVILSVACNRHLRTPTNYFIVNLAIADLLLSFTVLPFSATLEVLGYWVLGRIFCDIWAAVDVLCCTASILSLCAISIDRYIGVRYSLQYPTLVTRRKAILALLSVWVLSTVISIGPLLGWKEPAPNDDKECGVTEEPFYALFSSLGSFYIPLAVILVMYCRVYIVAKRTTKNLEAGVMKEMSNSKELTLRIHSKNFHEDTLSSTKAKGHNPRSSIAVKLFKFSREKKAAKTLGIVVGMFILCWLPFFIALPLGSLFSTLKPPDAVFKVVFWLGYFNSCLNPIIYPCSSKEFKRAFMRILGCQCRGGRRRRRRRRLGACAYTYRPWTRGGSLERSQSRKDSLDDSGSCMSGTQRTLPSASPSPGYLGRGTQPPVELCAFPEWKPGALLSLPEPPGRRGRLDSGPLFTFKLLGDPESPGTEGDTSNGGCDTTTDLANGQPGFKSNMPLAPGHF
T1 sequence (P23944 whole entry): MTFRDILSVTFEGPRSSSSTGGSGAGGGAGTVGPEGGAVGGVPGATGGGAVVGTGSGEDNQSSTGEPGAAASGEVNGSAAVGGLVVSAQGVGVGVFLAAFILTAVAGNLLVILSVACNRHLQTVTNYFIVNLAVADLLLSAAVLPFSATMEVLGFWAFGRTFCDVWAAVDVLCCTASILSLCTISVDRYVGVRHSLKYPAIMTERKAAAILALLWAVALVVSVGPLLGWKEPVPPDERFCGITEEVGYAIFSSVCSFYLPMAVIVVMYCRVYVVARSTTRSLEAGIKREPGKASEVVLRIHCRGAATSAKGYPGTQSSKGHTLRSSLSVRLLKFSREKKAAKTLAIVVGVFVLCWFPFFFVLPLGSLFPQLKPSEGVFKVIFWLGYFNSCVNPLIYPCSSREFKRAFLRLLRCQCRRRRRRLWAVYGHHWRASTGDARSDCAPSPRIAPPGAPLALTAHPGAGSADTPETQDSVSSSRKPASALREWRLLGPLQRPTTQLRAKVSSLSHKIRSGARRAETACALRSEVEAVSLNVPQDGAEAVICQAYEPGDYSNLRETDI
T1 sequence (P43140 whole entry): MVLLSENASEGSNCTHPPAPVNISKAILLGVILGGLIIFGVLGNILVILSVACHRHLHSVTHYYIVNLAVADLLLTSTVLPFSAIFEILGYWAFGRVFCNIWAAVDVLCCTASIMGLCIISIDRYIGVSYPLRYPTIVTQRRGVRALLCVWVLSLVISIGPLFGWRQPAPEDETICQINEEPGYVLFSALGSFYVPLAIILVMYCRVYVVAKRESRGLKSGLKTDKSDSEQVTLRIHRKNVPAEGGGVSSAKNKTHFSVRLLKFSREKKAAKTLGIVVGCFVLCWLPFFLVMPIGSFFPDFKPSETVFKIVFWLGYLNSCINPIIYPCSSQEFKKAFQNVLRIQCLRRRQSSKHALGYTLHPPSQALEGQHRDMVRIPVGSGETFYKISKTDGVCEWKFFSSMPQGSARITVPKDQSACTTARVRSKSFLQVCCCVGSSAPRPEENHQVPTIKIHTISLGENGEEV

[2] = molecular target: T2, Adrenergic receptor alpha-2 (Rattus norvegicus, UniProt P22086+P19328+P22909); test: Binding affinity against alpha-2 adrenergic receptor in rat cerebral cortical membrane, determined using [3H]- yohimbine as the radioligand.
T2 sequence (P22086 whole entry): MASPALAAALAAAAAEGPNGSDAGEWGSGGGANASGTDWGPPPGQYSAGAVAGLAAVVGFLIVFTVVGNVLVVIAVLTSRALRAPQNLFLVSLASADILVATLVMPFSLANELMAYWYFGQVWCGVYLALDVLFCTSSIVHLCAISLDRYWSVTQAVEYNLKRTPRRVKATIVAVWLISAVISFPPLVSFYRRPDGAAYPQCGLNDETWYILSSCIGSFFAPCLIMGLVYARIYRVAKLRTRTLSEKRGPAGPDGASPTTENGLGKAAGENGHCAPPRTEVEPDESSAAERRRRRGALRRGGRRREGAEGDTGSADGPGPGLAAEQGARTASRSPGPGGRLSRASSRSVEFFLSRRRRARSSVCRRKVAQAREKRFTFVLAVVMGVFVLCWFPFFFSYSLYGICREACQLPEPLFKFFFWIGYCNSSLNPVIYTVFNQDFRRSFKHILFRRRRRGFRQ
T2 sequence (P19328 whole entry): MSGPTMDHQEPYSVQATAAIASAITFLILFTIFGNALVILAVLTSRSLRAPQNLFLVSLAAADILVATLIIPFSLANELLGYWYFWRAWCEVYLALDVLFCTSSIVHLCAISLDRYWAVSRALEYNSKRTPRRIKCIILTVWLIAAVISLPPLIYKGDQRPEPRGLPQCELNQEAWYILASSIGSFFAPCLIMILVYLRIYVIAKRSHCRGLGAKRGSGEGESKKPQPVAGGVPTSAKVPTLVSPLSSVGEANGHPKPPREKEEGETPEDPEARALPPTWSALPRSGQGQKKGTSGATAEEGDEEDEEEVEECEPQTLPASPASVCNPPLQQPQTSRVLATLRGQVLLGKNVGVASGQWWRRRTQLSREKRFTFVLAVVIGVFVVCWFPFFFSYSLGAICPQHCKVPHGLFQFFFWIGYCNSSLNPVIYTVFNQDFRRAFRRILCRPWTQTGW
T2 sequence (P22909 whole entry): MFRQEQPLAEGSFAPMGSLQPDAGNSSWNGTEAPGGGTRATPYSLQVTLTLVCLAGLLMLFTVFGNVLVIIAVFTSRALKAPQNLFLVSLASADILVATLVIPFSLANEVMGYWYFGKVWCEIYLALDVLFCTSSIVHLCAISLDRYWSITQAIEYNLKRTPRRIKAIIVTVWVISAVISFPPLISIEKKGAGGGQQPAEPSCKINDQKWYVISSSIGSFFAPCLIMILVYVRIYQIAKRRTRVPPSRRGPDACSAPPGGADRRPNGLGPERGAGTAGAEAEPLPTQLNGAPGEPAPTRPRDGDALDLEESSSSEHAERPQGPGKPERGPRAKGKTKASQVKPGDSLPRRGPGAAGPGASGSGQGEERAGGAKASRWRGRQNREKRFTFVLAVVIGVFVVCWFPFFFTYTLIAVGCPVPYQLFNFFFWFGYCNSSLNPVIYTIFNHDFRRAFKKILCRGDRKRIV

Oryctolagus cuniculus = species: Oryctolagus cuniculus; test: Inhibition of phenylephrine-induced contraction of the rabbit aorta as a measure of functional alpha-1-adrenoceptor antagonism; details: read-out: pA2 (converted)
Outline: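 Rabbit aorta contracted with phenylephrine; alpha1 antagonism read as reversal of the contraction, expressed as pA2. Means of at least three separate determinations.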

Rattus norvegicus [3] = test: Beta-adrenoceptor binding density by administering 0.5 mg/kg (once daily for 14 days) in rats; assay type: functional
Outline: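 Rats dosed 0.5 mg/kg once daily for 14 days. Cortical beta-adrenoceptor density measured as Bmax, fmol [3H]dihydroalprenolol bound per mg protein, and compared with untreated controls.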

Rattus norvegicus [4] = test: Reversal clonidine-induced mydriasis in rat, after oral administration; assay type: functional; details: read-out: ID50 (the source's name)
Outline: (§1)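 Rats given clonidine to induce mydriasis; test agent dosed iv or orally. Pupillary diameter measured 10 min after dosing. Value is the dose […] that reduces pupil diameter to 50% of the clonidine-induced maximum. Means of five determinations, SD under 10%. Ratio is oral over iv dose.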

Rattus norvegicus [5] = test: Reversal of clonidine-induced mydriasis in rat, after intravenous administration; assay type: functional; details: read-out: ID50 (the source's name); outline: as §1
[6] = ratio of Oral and Intravenous inhibitory concentrations against reversal of clonidine-induced Mydriasis in rat was evaluated; assay type: functional; outline: as §1
[7] = Antilog of pKi [3H]yohimbine minus PKi [3H]-prazosin was expressed as selectivity
[8] = Antilog of pA2 (Uk14304) minus PA2 (Phenylephrine) was expressed as selectivity; assay type: functional
Outline: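 Guinea pig ileum contracted by field stimulation; alpha2 antagonism read as reversal of the inhibitory effect of UK-14304 on the contraction, expressed as pA2. Selectivity index is the antilog of pA2 (UK-14304) minus pA2 (phenylephrine). Means of at least three separate determinations.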

[9] = molecular target: Adrenergic receptor alpha-2 (Cavia porcellus); test: Ability to reverse inhibitory effects of UK-14304 on the contraction of guinea pig ileum as a measure of alpha-2 adrenergic receptor antagonism.
[10] = Antilog of pKi [3H]-yohimbine minus pKi [3H]prazosin.

| Log Ki [1] | Log Ki [2] | Selectivity [7] | pA2 [9] | Selectivity [10] | Structure (SMILES) | Kb (Oryctolagus cuniculus) [nM] | Bmax (Rattus norvegicus [3]) [fmol/mg] | ED50 (Rattus norvegicus [4]) [mg/kg] | ED50 (Rattus norvegicus [5]) [mg/kg] | Ratio [6] | Selectivity [8] |
| --- | --- | --- | --- | --- | --- | --- | --- | --- | --- | --- | --- |
| -5.29 | -9.45 | 15000 | 9.7 |  | COc1ccc2c(c1)CCN1C[C@H]3CCCN(S(C)(=O)=O)[C@@H]3C[C@@H]21 | 794 | 57 | 0.095 | 0.0065 | 14.6 | 4000 |
| > -5 | -6.32 | > 50 | 6.5 | > 50 | COc1ccc2c(c1)CCN1C[C@@H]3CCCN(S(C)(=O)=O)[C@H]3C[C@H]21 | 10000 |  | > 10 | > 10 |  |  |
|  |  |  |  |  | COC(=O)[C@@H]1[C@H]2C[C@H]3c4[nH]c5ccccc5c4CCN3C[C@@H]2CC[C@@H]1O [YOHIMBINE] |  |  | 2.8 | 0.185 |  |  |
| -4.99 | -9.18 | 15000 | 9.7 |  | COc1ccc2c(c1)CCN1CC3CCCN(S(C)(=O)=O)C3CC21 (stereo unspecified) | > 1000 |  | 0.21 | 0.013 | 16.2 | > 4000 |
|  |  |  |  |  | c1ccc2c(c1)OCC(C1=NCCN1)O2 (stereo unspecified) [IDAZOXAN] |  |  | 1.2 | 0.017 |  |  |
